Tests used:
[1] = target: T1, Bromodomain-containing protein 4 (Homo sapiens, UniProt O60885); experiment: Inhibition of His6-tagged BRD4 bromodomain 1 (unknown origin) expressed in Escherichia coli Bl21(DE3) cells at 1 uM incubated for 4 hrs by FP assay relative to control
Summary of the method: (§1)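 Fluorescence polarization. Purified bromodomain (His6 tag removed with TEV, size-exclusion purified) equilibrated with fluorescent ligand. Compound or DMSO (2‰ final) then added and left 4 h at room temperature in the dark. Anisotropy read at ex 485/em 530 nm. IC50 values are means of at least two independent experiments; single-point inhibition tested at the listed concentration.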

[2] = target: T1, Bromodomain-containing protein 4; experiment: Inhibition of His6-tagged BRD4 bromodomain 1 (unknown origin) expressed in Escherichia coli Bl21(DE3) cells incubated for 4 hrs by FP assay; summary of the method: as §1
[3] = target: T2, Cyclin-dependent kinase 9 (Homo sapiens, UniProt P50750); experiment: Inhibition of human CDK9 by mobility shift assay relative to control
Summary of the method: (§2)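 Recombinant CDK9 incubated with compound and CTD3 peptide substrate. Activity read by Caliper mobility-shift; Dinaciclib served as positive control. IC50 values are means of at least two independent experiments.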

[4] = target: T2, Cyclin-dependent kinase 9; experiment: Inhibition of human CDK9 at 1 uM by mobility shift assay relative to control; summary of the method: as §2
[5] = target: T2, Cyclin-dependent kinase 9; experiment: Inhibition of human CDK9 at 100 nM by mobility shift assay relative to control; summary of the method: as §2
[6] = target: Cyclin-dependent kinase 6 (Homo sapiens) (UniProt Q00534); experiment: Inhibition of CDK6 (unknown origin) at 1 uM relative to control
[7] = target: Cyclin-dependent kinase 6 (Homo sapiens) (UniProt Q00534); experiment: Inhibition of CDK6 (unknown origin) at 100 nM relative to control
[8] = target: Phosphatidylinositol 4,5-bisphosphate 3-kinase catalytic subunit alpha isoform (Homo sapiens) (UniProt P42336); experiment: Inhibition PI3Kalpha (unknown origin) at 1 uM relative to control
[9] = target: Phosphatidylinositol 4,5-bisphosphate 3-kinase catalytic subunit alpha isoform (Homo sapiens) (UniProt P42336); experiment: Inhibition PI3Kalpha (unknown origin) at 100 nM relative to control
[10] = target: T3, Aurora kinase A (Homo sapiens) (UniProt O14965); experiment: Inhibition AuroraA (unknown origin) at 100 nM relative to control
T3 sequence (whole entry): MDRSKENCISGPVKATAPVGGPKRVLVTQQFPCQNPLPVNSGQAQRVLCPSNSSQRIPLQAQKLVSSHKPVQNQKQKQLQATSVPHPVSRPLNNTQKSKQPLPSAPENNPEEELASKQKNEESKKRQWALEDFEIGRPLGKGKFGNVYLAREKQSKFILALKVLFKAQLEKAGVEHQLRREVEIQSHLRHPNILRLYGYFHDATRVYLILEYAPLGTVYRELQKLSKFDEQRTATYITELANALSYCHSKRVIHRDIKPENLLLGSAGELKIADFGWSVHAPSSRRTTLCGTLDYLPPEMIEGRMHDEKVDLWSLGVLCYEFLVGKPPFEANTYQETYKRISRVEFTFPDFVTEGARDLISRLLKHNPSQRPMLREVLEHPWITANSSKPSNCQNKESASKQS

[11] = target: T3, Aurora kinase A (Homo sapiens); experiment: Inhibition AuroraA (unknown origin) at 1 uM relative to control
[12] = target: ALK tyrosine kinase receptor (Homo sapiens, UniProt Q9UM73); experiment: Inhibition of ALK (unknown origin)
[13] = target: T2, Cyclin-dependent kinase 9; experiment: Inhibition of CDK9 in human HCT-116 cells assessed as reduction in phosphorylation of […] protein expression at 50 to 500 nM after 24 hrs by Western blot analysis; assay type: cell-based; details: dose nM 50-500, time 24.0 hrs
Summary of the method: (§3)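 HCT-116 cells plated 24 h, then treated 24 h at 0, 50, 100, 250 or 500 nM. Lysates immunoblotted for p-AR and p-RNA Pol II CTD with GAPDH as loading control; bands quantified and normalized.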

[14] = target: T2, Cyclin-dependent kinase 9; experiment: Inhibition of CDK9 in human HCT-116 cells assessed as reduction in phosphorylation of AR protein expression at 50 to 500 nM after 24 hrs by Western blot analysis; assay type: cell-based; details: dose nM 50-500, time 24.0 hrs; summary of the method: as §3
[15] = target: T1, Bromodomain-containing protein 4; experiment: Inhibition of His6-tagged BRD4 bromodomain 1 (unknown origin) expressed in Escherichia coli Bl21(DE3) cells at 10 uM incubated for 4 hrs by FP assay relative to control; summary of the method: as §1

T2 sequence (P50750 whole entry): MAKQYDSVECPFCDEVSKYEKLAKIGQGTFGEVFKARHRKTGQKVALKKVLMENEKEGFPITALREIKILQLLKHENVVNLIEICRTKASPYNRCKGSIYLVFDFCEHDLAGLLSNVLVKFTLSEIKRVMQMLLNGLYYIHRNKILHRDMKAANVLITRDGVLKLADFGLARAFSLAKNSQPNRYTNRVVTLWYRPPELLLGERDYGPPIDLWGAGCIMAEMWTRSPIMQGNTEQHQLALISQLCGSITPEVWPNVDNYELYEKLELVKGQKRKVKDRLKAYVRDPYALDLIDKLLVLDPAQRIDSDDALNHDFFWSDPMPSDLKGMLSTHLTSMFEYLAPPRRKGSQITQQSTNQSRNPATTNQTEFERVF
Cyclin-dependent kinase 6 (Homo sapiens), sequence (Q00534 whole entry, canonical isoform): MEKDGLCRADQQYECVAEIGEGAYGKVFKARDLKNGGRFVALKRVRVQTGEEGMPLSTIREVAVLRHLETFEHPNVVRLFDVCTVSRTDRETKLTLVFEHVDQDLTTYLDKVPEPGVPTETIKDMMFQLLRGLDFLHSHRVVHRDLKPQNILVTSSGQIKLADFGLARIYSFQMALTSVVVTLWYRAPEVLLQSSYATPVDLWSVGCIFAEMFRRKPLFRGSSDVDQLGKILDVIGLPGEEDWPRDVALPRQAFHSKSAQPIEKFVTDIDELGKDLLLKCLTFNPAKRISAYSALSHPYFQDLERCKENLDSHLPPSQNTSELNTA
Phosphatidylinositol 4,5-bisphosphate 3-kinase catalytic subunit alpha isoform (Homo sapiens), sequence (P42336 whole entry, canonical isoform): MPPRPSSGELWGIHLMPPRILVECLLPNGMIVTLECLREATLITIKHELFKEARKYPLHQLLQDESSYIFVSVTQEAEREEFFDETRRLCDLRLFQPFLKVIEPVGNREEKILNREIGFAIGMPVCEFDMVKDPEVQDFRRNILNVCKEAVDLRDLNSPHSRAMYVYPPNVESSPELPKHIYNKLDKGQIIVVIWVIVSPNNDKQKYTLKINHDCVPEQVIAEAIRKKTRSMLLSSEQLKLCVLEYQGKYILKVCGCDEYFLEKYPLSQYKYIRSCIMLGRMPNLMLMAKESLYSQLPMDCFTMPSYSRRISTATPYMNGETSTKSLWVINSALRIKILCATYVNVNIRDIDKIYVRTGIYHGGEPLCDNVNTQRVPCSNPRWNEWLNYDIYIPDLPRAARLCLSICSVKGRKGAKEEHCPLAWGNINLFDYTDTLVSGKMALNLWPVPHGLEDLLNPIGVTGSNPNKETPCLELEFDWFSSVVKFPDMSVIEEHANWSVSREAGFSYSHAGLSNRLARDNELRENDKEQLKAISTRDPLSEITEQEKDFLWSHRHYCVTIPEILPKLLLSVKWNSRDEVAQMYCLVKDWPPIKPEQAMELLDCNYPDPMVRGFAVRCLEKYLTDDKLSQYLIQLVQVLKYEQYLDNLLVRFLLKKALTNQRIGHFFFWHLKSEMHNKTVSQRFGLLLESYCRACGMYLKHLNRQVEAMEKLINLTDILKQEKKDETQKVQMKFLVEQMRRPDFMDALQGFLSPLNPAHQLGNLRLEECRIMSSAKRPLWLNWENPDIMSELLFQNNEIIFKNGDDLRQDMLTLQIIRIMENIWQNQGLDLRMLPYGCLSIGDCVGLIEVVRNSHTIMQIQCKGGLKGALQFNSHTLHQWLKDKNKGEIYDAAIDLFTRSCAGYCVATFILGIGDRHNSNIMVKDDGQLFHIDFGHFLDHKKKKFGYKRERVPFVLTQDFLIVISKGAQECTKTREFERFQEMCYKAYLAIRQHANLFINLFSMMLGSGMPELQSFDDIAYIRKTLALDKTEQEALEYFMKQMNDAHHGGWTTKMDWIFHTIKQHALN
ALK tyrosine kinase receptor, sequence (Q9UM73 whole entry): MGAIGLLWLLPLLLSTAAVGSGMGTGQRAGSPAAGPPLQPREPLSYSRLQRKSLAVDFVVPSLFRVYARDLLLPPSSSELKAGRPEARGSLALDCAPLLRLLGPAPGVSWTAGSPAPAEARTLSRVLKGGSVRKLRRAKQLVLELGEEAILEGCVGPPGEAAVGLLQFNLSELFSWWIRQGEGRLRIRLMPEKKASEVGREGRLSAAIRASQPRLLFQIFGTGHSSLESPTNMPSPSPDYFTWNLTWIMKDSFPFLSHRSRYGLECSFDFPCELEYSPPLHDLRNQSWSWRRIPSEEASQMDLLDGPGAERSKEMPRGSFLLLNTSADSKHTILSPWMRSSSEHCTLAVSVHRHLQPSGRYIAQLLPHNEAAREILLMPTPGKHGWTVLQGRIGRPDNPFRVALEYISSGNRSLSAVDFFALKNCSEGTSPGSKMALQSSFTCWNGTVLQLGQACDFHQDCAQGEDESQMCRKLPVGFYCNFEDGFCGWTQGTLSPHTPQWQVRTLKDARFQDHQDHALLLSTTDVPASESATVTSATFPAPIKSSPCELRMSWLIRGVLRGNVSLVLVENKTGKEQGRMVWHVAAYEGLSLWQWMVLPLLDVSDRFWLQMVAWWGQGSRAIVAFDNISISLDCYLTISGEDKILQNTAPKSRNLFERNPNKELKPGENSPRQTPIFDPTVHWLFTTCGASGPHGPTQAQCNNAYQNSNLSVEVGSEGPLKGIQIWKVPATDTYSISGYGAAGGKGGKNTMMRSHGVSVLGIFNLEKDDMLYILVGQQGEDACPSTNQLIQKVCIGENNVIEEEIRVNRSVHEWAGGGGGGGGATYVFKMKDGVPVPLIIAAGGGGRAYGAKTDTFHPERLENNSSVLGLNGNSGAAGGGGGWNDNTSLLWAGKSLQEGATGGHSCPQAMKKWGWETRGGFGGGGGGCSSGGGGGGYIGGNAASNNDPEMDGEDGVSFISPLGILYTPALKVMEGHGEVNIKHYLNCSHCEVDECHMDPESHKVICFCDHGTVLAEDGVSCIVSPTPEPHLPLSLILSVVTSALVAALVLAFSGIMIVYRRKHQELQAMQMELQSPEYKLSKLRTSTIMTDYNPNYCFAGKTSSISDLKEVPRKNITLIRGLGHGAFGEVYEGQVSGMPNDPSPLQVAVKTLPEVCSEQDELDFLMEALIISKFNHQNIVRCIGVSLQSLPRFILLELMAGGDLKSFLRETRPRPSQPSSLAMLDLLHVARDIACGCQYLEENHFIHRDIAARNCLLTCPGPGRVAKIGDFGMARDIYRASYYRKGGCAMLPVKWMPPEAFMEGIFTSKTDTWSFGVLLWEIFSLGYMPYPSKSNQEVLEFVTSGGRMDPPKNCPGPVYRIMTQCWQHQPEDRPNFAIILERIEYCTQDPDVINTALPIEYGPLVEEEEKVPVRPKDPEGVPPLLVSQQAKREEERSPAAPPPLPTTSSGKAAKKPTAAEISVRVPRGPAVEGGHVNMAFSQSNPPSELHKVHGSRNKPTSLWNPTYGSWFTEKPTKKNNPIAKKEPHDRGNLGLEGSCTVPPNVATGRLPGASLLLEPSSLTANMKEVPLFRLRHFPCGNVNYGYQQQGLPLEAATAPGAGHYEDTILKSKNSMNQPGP

For Cc1noc(C)c1-c1cccc(Nc2nccc(-c3ccncc3)n2)c1, the inhibition [1] was 37.7%.

CCNc1cccc(-c2ccnc(Nc3ccc4c(c3)N(C(C)C)[C@H](C)C(=O)N4C)n2)c1 gave an IC50 [2] of 319 nM and an IC50 [3] of 37.8 nM.

COc1ccc(-c2ccnc(Nc3ccc4c(c3)N(C(C)C)[C@H](C)C(=O)N4C)n2)cc1 showed an IC50 [2] of 535 nM and an IC50 [3] of 31.7 nM.

COc1cc(F)ccc1-c1ccnc(Nc2ccc3c(c2)N(C(C)C)[C@H](C)C(=O)N3C)n1 was tested, and the IC50 [2] was 497 nM and the IC50 [3] was 46.9 nM.

Work on COc1cccc(-c2ccnc(Nc3ccc4c(c3)N(C(C)C)[C@H](C)C(=O)N4C)n2)c1 yielded an IC50 [2] of 965 nM and an IC50 [3] of 126 nM.

Work on Cc1cc(F)ccc1-c1ccnc(Nc2ccc3c(c2)N(C(C)C)[C@H](C)C(=O)N3C)n1 yielded an IC50 [2] of 156 nM and an IC50 [3] of 578 nM.

For Cc1noc(C)c1-c1cccc(Nc2nccc(-c3ccccc3)n2)c1, the inhibition [1] was 2.2%.

Compound Cc1ccc(N)cc1-c1ccnc(Nc2ccc3c(c2)N(C(C)C)[C@H](C)C(=O)N3C)n1 has an IC50 [2] of 236 nM and an IC50 [3] of 151 nM.

Cc1ccccc1-c1ccnc(Nc2ccc3c(c2)N(C(C)C)[C@H](C)C(=O)N3C)n1 showed an IC50 [2] of 271 nM, an inhibition [4] of 1% and an inhibition [5] of 1.5%.

For CC(C)N1c2cc(Nc3nccc(-c4ccccc4)n3)ccc2N(C)C(=O)[C@H]1C, the IC50 [2] was 193 nM, the inhibition [4] was 102% and the inhibition [5] was 83.4%. The inhibition [6] was 4.8%, the inhibition [7] was -0.8% and the inhibition [8] was 22.9%. It also gave an inhibition [9] of 0% and an inhibition [10] of 10.6%.

For CC(C)N1c2cc(Nc3nccc(-c4ccccc4N)n3)ccc2N(C)C(=O)[C@H]1C, the IC50 [2] was 251 nM and the IC50 [3] was 39.2 nM.

In the case of COc1ccccc1-c1cccc(Nc2ccc3c(c2)N(C(C)C)[C@H](C)C(=O)N3C)c1, the IC50 [2] is reported as 820 nM, the inhibition [4] is reported as 3.8% and the inhibition [5] is reported as -3%. The inhibition [6] was -0.1%, the inhibition [7] was -1.4% and the inhibition [8] was 3%. It also gave an inhibition [9] of -2.6%, an inhibition [11] of -0.8% and an inhibition [10] of 1.1%.

CC(C)N1c2cc(Nc3ncc(F)c(-c4cncc5ccccc45)n3)ccc2N(C)C(=O)[C@H]1C showed an IC50 [2] of 81.3 nM and an IC50 [3] of 23.9 nM.

CC(C)N1c2cc(Nc3nccc(-c4cccc(C#N)c4)n3)ccc2N(C)C(=O)[C@H]1C was tested, and the IC50 [2] was 161 nM, the inhibition [4] was 71.8% and the inhibition [5] was 25.2%. It also gave an inhibition [6] of 2.8%, an inhibition [7] of -0.8% and an inhibition [8] of 63.1%. For the same compound, the inhibition [9] was 14.1%, the inhibition [11] was 54.4% and the inhibition [10] was 8.7%.

CCOc1cc(C2CCN(C)CC2)ccc1Nc1ncc2c(n1)N(Cc1cc(C)cs1)[C@H](CC)C(=O)N2C showed an IC50 [12] of 17 nM.

Work on CC(C)N1c2cc(Nc3cccc(-c4ccncc4)c3)ccc2N(C)C(=O)[C@H]1C yielded an IC50 [2] of 77.3 nM, an inhibition [4] of 0.7% and an inhibition [5] of 2.2%. The inhibition [6] was 0.7%, the inhibition [7] was 2.7% and the inhibition [8] was -1%. For the same compound, the inhibition [9] was -4.1%, the inhibition [11] was 14.2% and the inhibition [10] was -6.1%.

In the case of Cc1ccc(-c2ccnc(Nc3ccc4c(c3)N(C(C)C)[C@H](C)C(=O)N4C)n2)cc1, the IC50 [2] is reported as 5850 nM and the IC50 [3] is reported as 488 nM.

Compound CC(C)Nc1cccc(-c2ccnc(Nc3ccc4c(c3)N(C(C)C)[C@H](C)C(=O)N4C)n2)c1 has an IC50 [2] of 268 nM and an IC50 [3] of 50.9 nM.

Work on CC(C)N1c2cc(Nc3ncc(Cl)c(-c4cncc5ccccc45)n3)ccc2N(C)C(=O)[C@H]1C yielded an IC50 [2] of 58.1 nM and an IC50 [3] of 23 nM.

With COc1cc(F)ccc1-c1ncnc(Nc2cccc(C[S@](C)(=N)=O)c2)n1 the inhibition [13] was “Dose-dependent effect” and the inhibition [14] was “Dose-dependent effect”.

With CC(C)N1c2cc(Nc3nccc(-c4cccc5[nH]ccc45)n3)ccc2N(C)C(=O)[C@H]1C the IC50 [2] was 288 nM and the IC50 [3] was 13.8 nM.

With CC(C)N1c2cc(Nc3nccc(-c4cccc(NC5CCCCC5)c4)n3)ccc2N(C)C(=O)[C@H]1C the IC50 [3] was 169 nM and the inhibition [15] was 13%.

CNc1cccc(-c2ccnc(Nc3ccc4c(c3)N(C(C)C)[C@H](C)C(=O)N4C)n2)c1 showed an IC50 [2] of 173 nM and an IC50 [3] of 22 nM.

CC(C)N1c2cc(Nc3nccc(-c4cccc(N)c4)n3)ccc2N(C)C(=O)[C@H]1C showed an IC50 [2] of 120 nM and an IC50 [3] of 5.9 nM.

CC(C)N1c2cc(Nc3nccc(-c4cccc5cnccc45)n3)ccc2N(C)C(=O)[C@H]1C was tested, and the IC50 [2] was 75.9 nM and the IC50 [3] was 79.8 nM.

Compound CC(C)N1c2cc(Nc3nccc(-c4ccncc4)n3)ccc2N(C)C(=O)[C@H]1C has an IC50 [2] of 83 nM, an inhibition [4] of 98% and an inhibition [5] of 94.5%. It also gave an inhibition [6] of 7.7%, an inhibition [7] of 0.2% and an inhibition [8] of 82.4%. The inhibition [9] was 37.5%, the inhibition [11] was 43.7% and the inhibition [10] was 4%.

CC(C)N1c2cc(Nc3cccc(-c4cccc(C#N)c4)c3)ccc2N(C)C(=O)[C@H]1C gave an IC50 [2] of 666 nM, an inhibition [4] of -4.1% and an inhibition [5] of 2%. For the same compound, the inhibition [6] was -3.3%, the inhibition [7] was 2.3% and the inhibition [8] was 5.2%. The inhibition [9] was -0.1%, the inhibition [11] was -1.8% and the inhibition [10] was -3%.

CC(C)N1c2cc(Nc3nccc(-c4cccc(Nc5ccccc5)c4)n3)ccc2N(C)C(=O)[C@H]1C was tested, and the inhibition [4] was 47.8% and the inhibition [5] was 8.8%.

Cc1c(N)cccc1-c1ccnc(Nc2ccc3c(c2)N(C(C)C)[C@H](C)C(=O)N3C)n1 was tested, and the IC50 [2] was 115 nM and the IC50 [3] was 183 nM.

With CC(C)N1c2cc(Nc3nccc(-c4cccc5nn(C)cc45)n3)ccc2N(C)C(=O)[C@H]1C the IC50 [2] was 168 nM and the IC50 [3] was 110 nM.

CC(C)N1c2cc(Nc3nccc(-c4ccc(N)cc4)n3)ccc2N(C)C(=O)[C@H]1C showed an IC50 [2] of 480 nM and an IC50 [3] of 48.9 nM.

In the case of CC(C)N1c2cc(Nc3cccc(-c4ccccc4)c3)ccc2N(C)C(=O)[C@H]1C, the IC50 [2] is reported as 357 nM, the inhibition [4] is reported as 1.3% and the inhibition [5] is reported as -6.1%. For the same compound, the inhibition [6] was 0.9%, the inhibition [7] was 1.8% and the inhibition [8] was 6.1%. For the same compound, the inhibition [9] was -4.8%, the inhibition [11] was -1.5% and the inhibition [10] was -3.4%.

With CC(C)N1c2cc(Nc3nccc(-c4ccnc5ccccc45)n3)ccc2N(C)C(=O)[C@H]1C the IC50 [2] was 25.3 nM and the IC50 [3] was 19.8 nM.

In the case of CC(C)N1c2cc(Nc3nccc(-c4cccc(NC5CCCC5)c4)n3)ccc2N(C)C(=O)[C@H]1C, the IC50 [3] is reported as 122 nM and the inhibition [15] is reported as 11%.

Cc1cccc(-c2ccnc(Nc3ccc4c(c3)N(C(C)C)[C@H](C)C(=O)N4C)n2)c1 was tested, and the IC50 [2] was 760 nM and the IC50 [3] was 196 nM.

In the case of CC(C)N1c2cc(Nc3nccc(-c4cccc5ncccc45)n3)ccc2N(C)C(=O)[C@H]1C, the IC50 [2] is reported as 15.2 nM and the IC50 [3] is reported as 81.6 nM.

Compound CC(C)N1c2cc(Nc3nccc(-c4cccc5c4CCCN5)n3)ccc2N(C)C(=O)[C@H]1C has an IC50 [2] of 27 nM and an IC50 [3] of 67 nM.

Work on COc1ccccc1-c1ccnc(Nc2ccc3c(c2)N(C(C)C)[C@H](C)C(=O)N3C)n1 yielded an IC50 [2] of 477 nM, an inhibition [4] of 104% and an inhibition [5] of 67.9%. It also gave an inhibition [6] of 8.1%, an inhibition [7] of 2.3% and an inhibition [8] of 0.1%. It also gave an inhibition [9] of -2.1%, an inhibition [11] of 86.8% and an inhibition [10] of 37.4%.

Cc1cnc(Nc2ccc3c(c2)N(C(C)C)[C@H](C)C(=O)N3C)nc1-c1cncc2ccccc12 showed an IC50 [2] of 19.1 nM and an IC50 [3] of 100 nM.

Compound CC(C)N1c2cc(Nc3nccc(-c4c[nH]c5ccccc45)n3)ccc2N(C)C(=O)[C@H]1C has an IC50 [2] of 329 nM, an inhibition [4] of 58.6% and an inhibition [5] of 7.6%.

Reference: ChEMBL document CHEMBL4725348, “Rational Design and Evaluation of 6-(Pyrimidin-2-ylamino)-3,4-dihydroquinoxalin-2(1H)-ones as Polypharmacological Inhibitors of BET and Kinases” (J Med Chem, 2020)
